Experimental data collected from several papers.
Protocols differ between the studies behind these lines.
CDK2: Cyclin-dependent kinase 2 (CDK2, Homo sapiens, UniProt P24941)
PRKD3: Serine/threonine-protein kinase D3 (PRKD3, Homo sapiens, UniProt O94806)

NC/C(=C\F)COc1cccc(Cn2c(=S)[nH]c(=O)c3[nH]cnc32)c1 — inhibition (Alpha-1A adrenergic receptor (Adra1a, Rattus norvegicus, UniProt P43140); ligand displacement, radioligand; 10 µM): < 50%
Cc1cc(S(=O)(=O)NC2CCC(CC3CCN(c4ccc(C5CCC(=O)NC5=O)cc4)CC3)CC2)ccc1Nc1ncc(C(F)(F)F)c(N2CCC[C@](C)(O)C2)n1 (some centres unmarked) — Dmax (CDK2; protein level, degrader, western blot; MKN-1): 80%
CCCCC(=O)Nc1ccc(-c2ccc3ncn(CCC)c(=O)c3c2)cn1 — remaining binding (Serine/threonine-protein kinase TNNI3K (TNNI3K, Homo sapiens, UniProt Q59H18); binding, competition with immobilised ligand; 0.5 µM): 91%
Cc1cc(O)c(-c2ccc([C@@H](C)CN(C)C)cc2)c2c1[nH]c(=O)c1sccc12 — inhibition (Mitogen-activated protein kinase 6 (MAPK6, Homo sapiens, UniProt Q16659); enzyme activity, inhibitor; 0.1 µM): 2.75%
C1=C/COCc2cc(ccc2OCCN2CCCC2)Nc2nccc(n2)-c2cccc(c2)COC/1 — remaining binding (PRKD3; binding; 0.1 µM): 89%
C[C@H]1CN(CC2CCN(c3ccc(C4CCC(=O)NC4=O)cc3F)CC2)CC[C@H]1NS(=O)(=O)c1ccc(Nc2ncc(C(F)(F)F)c(N3CCC[C@](C)(O)C3)n2)c(F)c1 (some centres unmarked) — Dmax (CDK2; protein level, degrader, western blot; TOV21G): 93%
Cc1cc(=O)oc2cc(NC(=O)[C@H](CCCN=C(N)N)NC(=O)[C@H](CCCN=C(N)N)NC(=O)OCc3ccccc3)ccc12 — Km (Cathepsin B (CTSB, Homo sapiens, UniProt P07858); enzyme activity, substrate, fluorescence; pH 7.5): 468 µM
C#Cc1cc(-c2cc(Nc3nc(N[C@@H](C)c4ccc(F)cn4)ncc3Cl)n[nH]2)ccc1C=O — inhibition (PRKD3; enzyme activity, inhibitor; 0.2 µM): 4.02%
